These results are taken from ChEMBL document CHEMBL1124362, “Synthesis of methotrexate-antibody conjugates by regiospecific coupling and assessment of drug and antitumor activities” (J Med Chem, 1989).

In one experiment the target is T1, Dihydrofolate reductase (Bos taurus, UniProt P00376).
T1 sequence (P00376 whole entry): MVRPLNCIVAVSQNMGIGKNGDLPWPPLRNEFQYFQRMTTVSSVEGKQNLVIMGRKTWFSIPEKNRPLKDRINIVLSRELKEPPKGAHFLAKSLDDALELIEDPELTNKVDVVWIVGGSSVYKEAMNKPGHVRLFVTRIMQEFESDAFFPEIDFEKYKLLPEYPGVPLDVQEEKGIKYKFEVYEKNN
As to the kind of experiment: Concentration required for inhibition of beef liver dihydrofolate reductase.

Experiment [1] concerns CAKI-1. As to the kind of experiment: Inhibition of colony formation of Caki-1 cells by MTX. The settings on record: Homo sapiens. The experiment is classed as functional, cell-based. In short, it runs like this: (§1)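 Single-cell suspensions (>99% trypan blue-excluding) of M21 melanoma or Caki-1 renal carcinoma cells, 1 × 10⁶ cells/mL in McCoy's medium with 15% dialyzed FCS, exposed 6 h at 37 °C to agent, washed three times, plated in 0.3% agar over 0.5% agar base (10⁴ cells/plate). Incubated at 37 °C, 5% CO₂. Colonies >30 cells counted visually at 14 days, three plates per concentration.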

The test system of experiment [2] is CAKI-1. Description: Inhibition of colony formation of Caki-1 cells by amide-linked conjugate (regiospecific coupling) of MTX and Dal K-20. In kind it is functional, cell-based. The note with it: Homo sapiens. An outline of the steps:
as §1

For experiment [3], the system named is CAKI-1. Description: Inhibition of colony formation of Caki-1 cells by amide-linked conjugate of MTX and Dal K-20. The experiment is classed as functional, cell-based. The settings on record: Homo sapiens. In short, it runs like this: as §1
Experiment [4] relates to CAKI-1. As to the kind of experiment: Inhibition of colony formation of Caki-1 cells by hydrazone-linked conjugate (regiospecific coupling) of MTX and Dal K-20. In kind it is functional, cell-based. The settings on record: Homo sapiens. In short, it runs like this:
as §1

Experiment [5] relates to CAKI-1. Description: Inhibition of colony formation of Caki-1 cells by hydrazone-linked conjugate of MTX and Dal K-20. The experiment is classed as functional, cell-based. The note with it: Homo sapiens. An outline of the steps:
as §1

The test system of experiment [6] is M21. As to the kind of experiment: Colony count at 15 ug/mL of amide-linked conjugate of MTX and Dal K-20 in melanoma M21 cells. The note with it: Homo sapiens.
The subject of experiment [7] is M21. Description: Colony count at 10 ug/mL of amide-linked conjugate of MTX and Dal K-20 in melanoma M21 cells. The settings on record: Homo sapiens.
The subject of experiment [8] is M21. Description: Colony count at 20 ug/mL of amide-linked conjugate of MTX and Dal K-20 in melanoma M21 cells. The note with it: Homo sapiens.
Experiment [9] deals with M21. Description: Colony count at 20 ug/mL of hydrazone-linked conjugate of MTX and Dal K-20 in melanoma M21 cells. The settings on record: Homo sapiens.
The subject of experiment [10] is M21. As to the kind of experiment: Colony count at 10 ug/mL of hydrazone-linked conjugate of MTX and Dal K-20 in melanoma M21 cells. The settings on record: Homo sapiens.
The subject of experiment [11] is M21. Description: Colony count at 15 ug/mL of hydrazone-linked conjugate of MTX and Dal K-20 in melanoma M21 cells. The settings on record: Homo sapiens.
The test system of experiment [12] is M21. Description: Colony count at 15 ug/mL of amide-linked conjugate (regiospecific coupling) of MTX and Dal K-20 in melanoma M21 cells. The note with it: Homo sapiens.
Experiment [13] relates to M21. As to the kind of experiment: Colony count at 20 ug/mL of amide-linked conjugate (regiospecific coupling) of MTX and Dal K-20 in melanoma M21 cells. The settings on record: Homo sapiens.
Experiment [14] deals with M21. As to the kind of experiment: Colony count at 10 ug/mL of amide-linked conjugate (regiospecific coupling) of MTX and Dal K-20 in melanoma M21 cells. The note with it: Homo sapiens.
Experiment [15] deals with M21. As to the kind of experiment: Colony count at 15 ug/mL of hydrazone-linked conjugate (regiospecific coupling) of MTX and Dal K-20 in melanoma M21 cells. The settings on record: Homo sapiens.
Experiment [16] deals with M21. As to the kind of experiment: Colony count at 20 ug/mL of hydrazone-linked conjugate (regiospecific coupling) of MTX and Dal K-20 in melanoma M21 cells. The note with it: Homo sapiens.
In experiment [17] the test system is M21. As to the kind of experiment: Colony count at 10 ug/mL of hydrazone-linked conjugate (regiospecific coupling) of MTX and Dal K-20 in melanoma M21 cells. The settings on record: Homo sapiens.

SMILES strings stand for the structures. Converted amounts (≈) assume the structure as drawn.

In general, IC50 refers to the concentration needed to halve the response being measured. The low end stands for greater potency in that assay, the high end for weaker potency in that assay. `CN(Cc1cnc2nc(N)nc(N)c2n1)c1ccc(C(=O)NC(CCC(=O)NN)C(=O)O)cc1` (stereo unspecified): the IC50 against Dihydrofolate reductase was 30.7 µM.

For `COC(=O)CCC(NC(=O)c1ccc(N(C)Cc2cnc3nc(N)nc(N)c3n2)cc1)C(=O)O` (stereo unspecified), at Dihydrofolate reductase, the concentration for half-maximal inhibition (IC50) was 25.4 µM. This IC50 and that of the molecule before are within 1.5-fold of each other.

Consider `CN(Cc1cnc2nc(N)nc(N)c2n1)c1ccc(C(=O)NC(CCC(=O)NN)C(=O)OC(C)(C)C)cc1` (stereo unspecified), for which, on Dihydrofolate reductase, the IC50 was 41.2 µM.

With `CN(Cc1cnc2nc(N)nc(N)c2n1)c1ccc(C(=O)N[C@@H](CCC(=O)O)C(=O)O)cc1` [METHOTREXATE], the 50% inhibitory concentration (IC50) in the experiment with CAKI-1 [1] stood at 25 µg/mL (≈ 55 µM); in the experiment on CAKI-1 [2] it was 3.3 µg/mL (≈ 7.26 µM); with CAKI-1 [3], 4.5 µg/mL (≈ 9.9 µM); with CAKI-1 [4] it was 3 µg/mL (≈ 6.6 µM); in the experiment with CAKI-1 [5], 3.4 µg/mL (≈ 7.48 µM). Besides, the colony count in the experiment on M21 [6] stood at 117 colonies/plate; in the experiment on M21 [7], 109 colonies/plate; in the experiment with M21 [8], 119 colonies/plate; in the experiment on M21 [9], 108 colonies/plate; in the experiment with M21 [10], 112 colonies/plate; in the experiment on M21 [11], 109 colonies/plate. The colony count came to 118 colonies/plate in the experiment on M21 [12]; 112 colonies/plate in the experiment with M21 [13]; 115 colonies/plate with M21 [14]; 121 colonies/plate in the experiment with M21 [15]; 115 colonies/plate with M21 [16]; 120 colonies/plate in the experiment on M21 [17].

In the case of `CN(Cc1cnc2nc(N)nc(N)c2n1)c1ccc(C(=O)NC(CCC(=O)NN)C(=O)NN)cc1` (stereo unspecified), the IC50 on Dihydrofolate reductase was 37.9 µM. That is a double-digit micromolar value.
